Measurements as given in the array DNA melting data of Ke et al. (doi:10.1101/2024.01.08.574731).

Columns and labels:
[1] = folding enthalpy; higher = less favourable; fluorescence melt of hairpins on a sequencing array, two-state fit; conditions: sodium 0.088 M
Outline: (§1)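 Folding enthalpy and melting temperature come from bootstrapped two-state fits to Cy3 fluorescence of library hairpins carrying annealed Cy3 and quencher oligos on a sequenced MiSeq flow cell. Imaging was done in 50 mM Na-HEPES pH 8.0, 25 mM NaCl, stepping by 2.5 °C up to 60 °C, and signals were normalised to pre-quench Cy3 and to control constructs. Results of four replicates were combined by inverse variance, and fitted temperatures were raised by 9.35 °C to match UV melts.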

[2] = melting temperature; fluorescence melt of hairpins on a sequencing array, two-state fit, raised by 9.35 °C to match UV melts; conditions: sodium 0.088 M
Outline: as §1

In the case of GCGGTAATCCGC ((((....)))), the folding enthalpy [1] is reported as -24.7 kcal/mol and the Tm [2] is reported as 56.2 °C.
With GCGGTACACCGC ((((....)))) the folding enthalpy [1] was -40.4 kcal/mol and the Tm [2] was 59.1 °C.
Work on GCGGTACCCCGC ((((....)))) yielded a folding enthalpy [1] of -21.6 kcal/mol and a Tm [2] of 54.5 °C.
In the case of GCGGTACCGAAAGGTCGC (((..(((....)))))), the folding enthalpy [1] is reported as -26.3 kcal/mol and the Tm [2] is reported as 55.4 °C.
GCGGTACTCCGC ((((....)))) showed a folding enthalpy [1] of -23.3 kcal/mol and a Tm [2] of 64.1 °C.
Sequence GCGGTAGAAATACCGC ((((((....)))))) has a folding enthalpy [1] of -36 kcal/mol and a Tm [2] of 66.9 °C.
GCGGTAGCCGC ((((...)))) showed a folding enthalpy [1] of -11.8 kcal/mol and a Tm [2] of 61.2 °C.
With GCGGTAGCGAAAGCTCGC (((..(((....)))))) the folding enthalpy [1] was -15.5 kcal/mol and the Tm [2] was 52.8 °C.
In the case of GCGGTAGGAAACCACCGC (((((.(....).))))), the folding enthalpy [1] is reported as -36.8 kcal/mol and the Tm [2] is reported as 57.3 °C.
Sequence GCGGTAGGAAACTGCCGC ((((.((....)).)))) has a folding enthalpy [1] of -29.6 kcal/mol and a Tm [2] of 61.6 °C.
GCGGTAGGAAACTGCTGC ((.(.((....)).).)) gave a folding enthalpy [1] of -27.5 kcal/mol and a Tm [2] of 45.5 °C.
With GCGGTATCCGC ((((...)))) the folding enthalpy [1] was -24 kcal/mol and the Tm [2] was 54.9 °C.
In the case of GCGGTATGCCGC ((((....)))), the folding enthalpy [1] is reported as -33.6 kcal/mol and the Tm [2] is reported as 63 °C.
Work on GCGGTCAACCGC ((((....)))) yielded a folding enthalpy [1] of -28.6 kcal/mol and a Tm [2] of 56 °C.
GCGGTCACGAAAGTGCGC (((..(((....)))))) gave a folding enthalpy [1] of -29.4 kcal/mol and a Tm [2] of 52.1 °C.
Sequence GCGGTCCCGAAAGGGCGC (((..(((....)))))) has a folding enthalpy [1] of -18.5 kcal/mol and a Tm [2] of 60.1 °C.
For GCGGTCGAAAGACCCCGC ((((((....)))..))), the folding enthalpy [1] was -14.9 kcal/mol and the Tm [2] was 47.5 °C.
Work on GCGGTCGAAAGACCCGC ((((((....))).))) yielded a folding enthalpy [1] of -24 kcal/mol and a Tm [2] of 66.8 °C.
For GCGGTCGAAAGACGACGC ((((((....)))..))), the folding enthalpy [1] was -37.4 kcal/mol and the Tm [2] was 53.8 °C.
GCGGTCGACCGC ((((....)))) showed a folding enthalpy [1] of -38.5 kcal/mol and a Tm [2] of 67.7 °C.
With GCGGTCGCCGC ((((...)))) the folding enthalpy [1] was -5.62 kcal/mol and the Tm [2] was 60.6 °C.
Work on GCGGTCGGAAACAACCGC (((((.(....).))))) yielded a folding enthalpy [1] of -34.7 kcal/mol and a Tm [2] of 55.1 °C.
In the case of GCGGTCGGCCGC ((((....)))), the folding enthalpy [1] is reported as -24.2 kcal/mol and the Tm [2] is reported as 60.1 °C.
Sequence GCGGTCTCGAAAGAGCGC (((..(((....)))))) has a folding enthalpy [1] of -38.2 kcal/mol and a Tm [2] of 58.6 °C.
Work on GCGGTGACCCGC ((((....)))) yielded a folding enthalpy [1] of -23.1 kcal/mol and a Tm [2] of 55.3 °C.
GCGGTGACGAAAGTCCGC (((..(((....)))))) showed a folding enthalpy [1] of -30.8 kcal/mol and a Tm [2] of 57.2 °C.
Sequence GCGGTGCGAAAGCAAAGC ((..(((....)))..)) has a folding enthalpy [1] of -32.1 kcal/mol and a Tm [2] of 63.3 °C.
Sequence GCGGTGCGAAAGCAAGGC ((..(((....)))..)) has a folding enthalpy [1] of -19.1 kcal/mol and a Tm [2] of 51.2 °C.
Sequence GCGGTGCGAAAGCAGGGC ((..(((....)))..)) has a folding enthalpy [1] of -20.5 kcal/mol and a Tm [2] of 55.2 °C.
GCGGTGCGAAAGCGCGGC ((.(.((....)).).)) showed a folding enthalpy [1] of -25 kcal/mol and a Tm [2] of 64.5 °C.
GCGGTGCGAAAGCGCTGC ((.(.((....)).).)) gave a folding enthalpy [1] of -21.6 kcal/mol and a Tm [2] of 66.9 °C.
In the case of GCGGTGGGAAACCACCAC (.(((((....))))).), the folding enthalpy [1] is reported as -12.4 kcal/mol and the Tm [2] is reported as 48.1 °C.
GCGGTGGGAAACCATCGC (((.(((....))).))) showed a folding enthalpy [1] of -40.9 kcal/mol and a Tm [2] of 61.8 °C.
Work on GCGGTGTTCCGC ((((....)))) yielded a folding enthalpy [1] of -20 kcal/mol and a Tm [2] of 65.7 °C.
With GCGGTTCCCGC ((((...)))) the folding enthalpy [1] was -22.1 kcal/mol and the Tm [2] was 67.5 °C.
Sequence GCGGTTGGAAACAGCCGC ((((.((....)).)))) has a folding enthalpy [1] of -40.1 kcal/mol and a Tm [2] of 64.6 °C.
Work on GCGGTTGTCCGC ((((....)))) yielded a folding enthalpy [1] of -23.5 kcal/mol and a Tm [2] of 58.6 °C.
Work on GCGGTTTGCCGC ((((....)))) yielded a folding enthalpy [1] of -41.2 kcal/mol and a Tm [2] of 60.6 °C.
For GCGTAAAACGC ((((...)))), the folding enthalpy [1] was -21.7 kcal/mol and the Tm [2] was 52.9 °C.
Sequence GCGTAAGCGAAAGCTCGC (((..(((....)))))) has a folding enthalpy [1] of -17.6 kcal/mol and a Tm [2] of 48.4 °C.
For GCGTAAGGAAACCTACGC (((((.(....).))))), the folding enthalpy [1] was -40 kcal/mol and the Tm [2] was 49 °C.
For GCGTAAGGAAACTCACGC ((((.((....)).)))), the folding enthalpy [1] was -26.5 kcal/mol and the Tm [2] was 43.8 °C.
Work on GCGTAAGGAAACTTGCGC (((.(((....))).))) yielded a folding enthalpy [1] of -39.4 kcal/mol and a Tm [2] of 54.6 °C.
In the case of GCGTAATTACGC ((((....)))), the folding enthalpy [1] is reported as -30 kcal/mol and the Tm [2] is reported as 51.7 °C.
With GCGTACAGACGC ((((....)))) the folding enthalpy [1] was -22.5 kcal/mol and the Tm [2] was 51 °C.
For GCGTACGAAAGTAACCGC ((((((....)))..))), the folding enthalpy [1] was -22.1 kcal/mol and the Tm [2] was 45 °C.
GCGTACGAAAGTACCCGC ((((((....)))..))) gave a folding enthalpy [1] of -14.2 kcal/mol and a Tm [2] of 40.2 °C.
GCGTACGCGAAAGCGCGC (((..(((....)))))) showed a folding enthalpy [1] of -16.8 kcal/mol and a Tm [2] of 58.5 °C.
GCGTACGGAAACGCACGC ((((.((....)).)))) gave a folding enthalpy [1] of -46.7 kcal/mol and a Tm [2] of 55.4 °C.
With GCGTACGGAAACGTGCGC (((.(((....))).))) the folding enthalpy [1] was -54.1 kcal/mol and the Tm [2] was 64.6 °C.
Sequence GCGTACGGAAACGTGTGC ((..(((....)))..)) has a folding enthalpy [1] of -29.1 kcal/mol and a Tm [2] of 44.7 °C.
With GCGTACGGACGC ((((....)))) the folding enthalpy [1] was -29.5 kcal/mol and the Tm [2] was 52.9 °C.
In the case of GCGTACTCACGC ((((....)))), the folding enthalpy [1] is reported as -19.5 kcal/mol and the Tm [2] is reported as 52.3 °C.
Work on GCGTAGAAATACGC (((((....))))) yielded a folding enthalpy [1] of -25.1 kcal/mol and a Tm [2] of 55.2 °C.
For GCGTAGAGACGC ((((....)))), the folding enthalpy [1] was -13.3 kcal/mol and the Tm [2] was 49.1 °C.
GCGTAGCGAAAGCAAGGC ((.(.((....)).).)) gave a folding enthalpy [1] of -7.5 kcal/mol and a Tm [2] of 35.5 °C.
In the case of GCGTAGCGAAAGCAGCGC (((..((....))..))), the folding enthalpy [1] is reported as -16.6 kcal/mol and the Tm [2] is reported as 65.4 °C.
Work on GCGTAGCGAAAGCGAGGC ((.(.((....)).).)) yielded a folding enthalpy [1] of -7.75 kcal/mol and a Tm [2] of 46.6 °C.
For GCGTAGCGAAAGCGTCGC (((..((....))..))), the folding enthalpy [1] was -20.5 kcal/mol and the Tm [2] was 61.4 °C.
In the case of GCGTAGCGAAAGCTCAGC ((..(((....)))..)), the folding enthalpy [1] is reported as -10.8 kcal/mol and the Tm [2] is reported as 46 °C.
Work on GCGTAGCGAAAGCTCCGC (((.(((....))).))) yielded a folding enthalpy [1] of -40 kcal/mol and a Tm [2] of 49.7 °C.
GCGTAGCGAAAGCTTCGC (((.(((....))).))) gave a folding enthalpy [1] of -36.2 kcal/mol and a Tm [2] of 55 °C.
With GCGTAGCGAAAGCTTGGC ((..(((....)))..)) the folding enthalpy [1] was -7.38 kcal/mol and the Tm [2] was 36.5 °C.
Work on GCGTAGCTACGC ((((....)))) yielded a folding enthalpy [1] of -12.6 kcal/mol and a Tm [2] of 68.1 °C.
Work on GCGTAGGGAAACCTGTGC ((..(((....)))..)) yielded a folding enthalpy [1] of -14.2 kcal/mol and a Tm [2] of 37.4 °C.
Work on GCGTAGTACGC ((((...)))) yielded a folding enthalpy [1] of -20.8 kcal/mol and a Tm [2] of 53.1 °C.
GCGTAGTGACGC ((((....)))) showed a folding enthalpy [1] of -15.4 kcal/mol and a Tm [2] of 53.7 °C.
GCGTATAGACGC ((((....)))) showed a folding enthalpy [1] of -24.6 kcal/mol and a Tm [2] of 50.3 °C.
GCGTATCGAAAGATCCGC (((.(((....))).))) showed a folding enthalpy [1] of -38.1 kcal/mol and a Tm [2] of 50.2 °C.
For GCGTATGGAAACGTACGC (((((.(....).))))), the folding enthalpy [1] was -48 kcal/mol and the Tm [2] was 54.7 °C.
For GCGTCAACACGC ((((....)))), the folding enthalpy [1] was -21.8 kcal/mol and the Tm [2] was 48.5 °C.
Sequence GCGTCACGAAAGTGCCGC (((.(((....))).))) has a folding enthalpy [1] of -46.1 kcal/mol and a Tm [2] of 59.6 °C.
